In ChEMBL document CHEMBL1152380, “The synthesis and biological evaluation of a novel series of C7 non-basic substituted fluoroquinolones as antibacterial agents” (2009):
Converted amounts (≈) assume the structure as drawn.

Columns and labels:
Type in all cases: functional
Staphylococcus aureus [1] = test: Antibacterial activity against Staphylococcus aureus ATCC 25923 by microbroth dilution technique
Summary of the method: (§1)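 MIC, taken as the lowest drug concentration that prevents visible growth, determined by broth microdilution following the National Committee for Clinical and Laboratory Standards method. Strains were reference strains from the American Type Culture Collection or clinical isolates from the hospital culture collection.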

Staphylococcus aureus [2] = test: Antibacterial activity against multidrug-resistant Staphylococcus aureus clinical isolates by microbroth dilution technique
Streptococcus pneumoniae [3] = test: Antibacterial activity against Streptococcus pneumoniae ATCC 49619 by microbroth dilution technique
Summary of the method: (§2)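 Broth microdilution run to the National Committee for Clinical and Laboratory Standards method. MIC is taken as the lowest drug concentration that prevents visible bacterial growth. Strains were clinical isolates from a hospital culture collection or ATCC reference strains.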

Streptococcus pneumoniae [4] = test: Antibacterial activity against multidrug-resistant Streptococcus pneumoniae clinical isolates by microbroth dilution technique; conditions: Streptococcus pneumoniae; read-out: MIC
[5] = tested on: Staphylococcus epidermidis; test: Antibacterial activity against Staphylococcus epidermidis ATCC 12228 by microbroth dilution technique; summary of the method: as §1
Enterococcus faecalis = test: Antibacterial activity against Enterococcus faecalis ATCC 29212 by microbroth dilution technique; summary of the method: as §1
Escherichia coli = test: Antibacterial activity against Escherichia coli ATCC 25922 by microbroth dilution technique; conditions: Escherichia coli, ATCC 25922; read-out: MIC; summary of the method: as §1
Pseudomonas aeruginosa [6] = test: Antibacterial activity against Pseudomonas aeruginosa ATCC 27853 by microbroth dilution technique; conditions: Pseudomonas aeruginosa, ATCC 27853; read-out: MIC; summary of the method: as §2
Pseudomonas aeruginosa [7] = test: Antibacterial activity against multidrug-resistant Pseudomonas aeruginosa clinical isolates by microbroth dilution technique
[8] = Staphylococcus aureus, ATCC 25923, read-out: MIC
[9] = Streptococcus pneumoniae, ATCC 49619, read-out: MIC
[10] = Staphylococcus epidermidis, ATCC 12228, read-out: MIC
[11] = Enterococcus faecalis, ATCC 29212, read-out: MIC
[12] = Pseudomonas aeruginosa, read-out: MIC

For `O=C(O)c1cn(C2CC2)c2nc(N3CCC[C@H]3Cn3cc(CO)nn3)c(F)cc2c1=O`, the MIC (Staphylococcus aureus [1]; [8]) was 32 µg/mL (≈ 74.7 µM), the MIC (Staphylococcus aureus [2]) was over 32 µg/mL and the MIC (Streptococcus pneumoniae [3]; [9]) was 8 µg/mL (≈ 18.7 µM). The MIC (Streptococcus pneumoniae [4]) was 4 µg/mL (≈ 9.34 µM), the MIC [5, 10] was 32 µg/mL (≈ 74.7 µM) and the MIC (Enterococcus faecalis; [11]) was 4 µg/mL (≈ 9.34 µM). It also gave an MIC (Escherichia coli) of 32 µg/mL (≈ 74.7 µM), an MIC (Pseudomonas aeruginosa [6]) of 32 µg/mL (≈ 74.7 µM) and an MIC (Pseudomonas aeruginosa [7]; [12]) of 32 µg/mL (≈ 74.7 µM).

`O=C(O)c1cn(C2CC2)c2nc(N3CC4CC3C[S+]4[O-])c(F)cc2c1=O` (stereo in doubt; 6.28) showed an MIC (Staphylococcus aureus [1]) of 4 µg/mL (≈ 10.6 µM), an MIC (Staphylococcus aureus [2]) of over 32 µg/mL and an MIC (Streptococcus pneumoniae [3]) of 0.5 µg/mL (≈ 1.32 µM). It also gave an MIC (Streptococcus pneumoniae [4]) of 0.25 µg/mL (≈ 0.662 µM), an MIC [5] of 4 µg/mL (≈ 10.6 µM) and an MIC (Enterococcus faecalis) of 1 µg/mL (≈ 2.65 µM). It also gave an MIC (Escherichia coli) of 1 µg/mL (≈ 2.65 µM), an MIC (Pseudomonas aeruginosa [6]) of 32 µg/mL (≈ 84.8 µM) and an MIC (Pseudomonas aeruginosa [7]) of 32 µg/mL (≈ 84.8 µM).

`COC(=O)[C@@H]1C[C@@H](O)CN1c1nc2c(cc1F)c(=O)c(C(=O)O)cn2C1CC1` was tested, and the MIC (Staphylococcus aureus [1]; [8]) was 2 µg/mL (≈ 5.11 µM), the MIC (Staphylococcus aureus [2]) was over 32 µg/mL and the MIC (Streptococcus pneumoniae [3]; [9]) was 0.5 µg/mL (≈ 1.28 µM). For the same molecule, the MIC (Streptococcus pneumoniae [4]) was 0.5 µg/mL (≈ 1.28 µM), the MIC [5, 10] was 16 µg/mL (≈ 40.9 µM) and the MIC (Enterococcus faecalis; [11]) was 1 µg/mL (≈ 2.56 µM). It also gave an MIC (Escherichia coli) of 8 µg/mL (≈ 20.4 µM), an MIC (Pseudomonas aeruginosa [6]) of 32 µg/mL (≈ 81.8 µM) and an MIC (Pseudomonas aeruginosa [7]; [12]) of 32 µg/mL (≈ 81.8 µM).

`O=C(O)c1cn(C2CC2)c2nc(N3CC4CC3CS4(=O)=O)c(F)cc2c1=O` (configuration not stated) gave an MIC (Staphylococcus aureus [1]; [8]) of 0.016 µg/mL (≈ 0.0407 µM), an MIC (Staphylococcus aureus [2]) of over 32 µg/mL and an MIC (Streptococcus pneumoniae [3]; [9]) of 0.063 µg/mL (≈ 0.16 µM). For the same molecule, the MIC (Streptococcus pneumoniae [4]) was 0.031 µg/mL (≈ 0.0788 µM), the MIC [5, 10] was 0.5 µg/mL (≈ 1.27 µM) and the MIC (Enterococcus faecalis; [11]) was 0.063 µg/mL (≈ 0.16 µM). It also gave an MIC (Escherichia coli) of 0.125 µg/mL (≈ 0.318 µM), an MIC (Pseudomonas aeruginosa [6]) of 8 µg/mL (≈ 20.3 µM) and an MIC (Pseudomonas aeruginosa [7]; [12]) of 32 µg/mL (≈ 81.3 µM).

In the case of `O=C(O)c1cn(C2CC2)c2nc(N3C[C@@H](O)[C@H](O)C3)c(F)cc2c1=O`, the MIC (Staphylococcus aureus [1]; [8]) is reported as 4 µg/mL (≈ 11.5 µM), the MIC (Staphylococcus aureus [2]) is reported as over 32 µg/mL and the MIC (Streptococcus pneumoniae [3]; [9]) is reported as 2 µg/mL (≈ 5.73 µM). For the same molecule, the MIC (Streptococcus pneumoniae [4]) was 2 µg/mL (≈ 5.73 µM), the MIC [5, 10] was over 32 µg/mL and the MIC (Enterococcus faecalis; [11]) was 2 µg/mL (≈ 5.73 µM). It also gave an MIC (Escherichia coli) of 4 µg/mL (≈ 11.5 µM), an MIC (Pseudomonas aeruginosa [6]) of 32 µg/mL (≈ 91.6 µM) and an MIC (Pseudomonas aeruginosa [7]; [12]) of 32 µg/mL (≈ 91.6 µM).

`COC(=O)[C@@H]1C[C@@H](n2cc(CO)nn2)CN1c1nc2c(cc1F)c(=O)c(C(=O)O)cn2C1CC1` gave an MIC (Staphylococcus aureus [1]; [8]) of 4 µg/mL (≈ 8.47 µM), an MIC (Staphylococcus aureus [2]) of over 32 µg/mL and an MIC (Streptococcus pneumoniae [3]; [9]) of 1 µg/mL (≈ 2.12 µM). It also gave an MIC (Streptococcus pneumoniae [4]) of 1 µg/mL (≈ 2.12 µM), an MIC [5, 10] of 8 µg/mL (≈ 16.9 µM) and an MIC (Enterococcus faecalis; [11]) of 0.5 µg/mL (≈ 1.06 µM). For the same molecule, the MIC (Escherichia coli) was 4 µg/mL (≈ 8.47 µM), the MIC (Pseudomonas aeruginosa [6]) was 32 µg/mL (≈ 67.7 µM) and the MIC (Pseudomonas aeruginosa [7]; [12]) was over 32 µg/mL.

With `C[C@@H](O)[C@@H]1C[C@@H](O)CN1c1nc2c(cc1F)c(=O)c(C(=O)O)cn2C1CC1` the MIC (Staphylococcus aureus [1]; [8]) was 32 µg/mL (≈ 84.8 µM), the MIC (Staphylococcus aureus [2]) was over 32 µg/mL and the MIC (Streptococcus pneumoniae [3]; [9]) was 2 µg/mL (≈ 5.3 µM). For the same molecule, the MIC (Streptococcus pneumoniae [4]) was 8 µg/mL (≈ 21.2 µM), the MIC [5, 10] was over 32 µg/mL and the MIC (Enterococcus faecalis; [11]) was 2 µg/mL (≈ 5.3 µM). For the same molecule, the MIC (Escherichia coli) was 16 µg/mL (≈ 42.4 µM), the MIC (Pseudomonas aeruginosa [6]) was 32 µg/mL (≈ 84.8 µM) and the MIC (Pseudomonas aeruginosa [7]; [12]) was 32 µg/mL (≈ 84.8 µM).

For `O=C(O)c1cn(C2CC2)c2nc(N3CC4CC3CS4)c(F)cc2c1=O` (configuration not stated), the MIC (Staphylococcus aureus [1]; [8]) was 0.016 µg/mL (≈ 0.0443 µM), the MIC (Staphylococcus aureus [2]) was over 32 µg/mL and the MIC (Streptococcus pneumoniae [3]; [9]) was 0.031 µg/mL (≈ 0.0858 µM). For the same molecule, the MIC (Streptococcus pneumoniae [4]) was 0.031 µg/mL (≈ 0.0858 µM), the MIC [5, 10] was 0.125 µg/mL (≈ 0.346 µM) and the MIC (Enterococcus faecalis; [11]) was 0.125 µg/mL (≈ 0.346 µM). The MIC (Escherichia coli) was 0.125 µg/mL (≈ 0.346 µM), the MIC (Pseudomonas aeruginosa [6]) was 2 µg/mL (≈ 5.53 µM) and the MIC (Pseudomonas aeruginosa [7]; [12]) was 32 µg/mL (≈ 88.5 µM).

`O=C(O)c1cn(C2CC2)c2nc(N3CCC[C@H]3Cn3cc(-c4ccccc4)nn3)c(F)cc2c1=O` showed an MIC (Staphylococcus aureus [1]; [8]) of 1 µg/mL (≈ 2.11 µM), an MIC [5, 10] of over 32 µg/mL and an MIC (Enterococcus faecalis; [11]) of 4 µg/mL (≈ 8.43 µM). For the same molecule, the MIC (Escherichia coli) was over 32 µg/mL and the MIC (Pseudomonas aeruginosa [6]) was over 32 µg/mL.
